In the EternaBench riboswitch data:

Columns and labels:
[1] = tested on: MS2 coat protein; assay: apparent Kd, MS2 coat protein; higher = weaker binding; RNA-MaP array; tryptophan 2.4 mM where present; settings: designed as: ON switch for tryptophan
In short: (§1)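 SNAP-549-labelled MS2 coat protein, doubled from 0.7 or 1.5 nM to 3 µM, was titrated over designs transcribed by stalled E. coli RNA polymerase on Illumina sequencing-chip clusters. Titrations were run without and then with constant ligand in 100 mM Tris-HCl pH 7.5, 80 mM KCl, 4 mM MgCl2, BSA, DTT, yeast tRNA and Tween-20. The apparent Kd is the median of filtered per-cluster fits to green signal normalised to red-channel RNA signal and control-cluster median Fmax.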

[2] = tested on: MS2 coat protein; assay: apparent Kd, MS2 coat protein; higher = weaker binding; RNA-MaP array; theophylline 2 mM where present
In short: as §1

[3] = designed as: OFF switch for theophylline, no ligand
[4] = ligand present: theophylline, designed as: OFF switch for theophylline
[5] = designed as: ON switch for theophylline, no ligand
[6] = ligand present: theophylline, designed as: ON switch for theophylline

Row | Sequence | apparent Kd [2, 3] | apparent Kd [2, 4] | apparent Kd [2, 5] | apparent Kd [2, 6] | other results
1 | UGCAUUAUACAUGGAUCACCCAUGUAGACACGAGGACCGGUACGGCCGCCACUCGGAAGAGGAAACAUGAGGAUCACCCAUGUGA | – | – | – | – | apparent Kd ([1]; no ligand): 78.5 nM; apparent Kd ([1]; ligand present: tryptophan): 78.2 nM
2 | GGUGGAGGCGUGGGACUUGUCUGAACGGAUACCAGCCACAUCACGGGCCCUUGGCAGCUGUACAUGAGGAUCACCCAUGUCGGUC | 32.3 nM | 93.7 nM | – | – | –
3 | AAUUUGUCGGGUGAUACCAGCCUCGGCGCGUCUCGCGCUGAACAUGAGGAUCACCCAUGUGGCCCUUGGCAGCACAUGACAAAUC | – | – | 670 nM | 38.2 nM | –
4 | CAAGAAGUAACUGAUACCAGUGUACUGACAUGAGGAUCACCCAUGUUGGGUUUUGUUGUACACCCUUGGCAGCAGAAUCUUCUUG | 66.8 nM | 90.5 nM | – | – | –
5 | UAAUAUCACAUAUUAUGGGUGUAAUGUGAUACCAGCUAGGAAACUAGCCCUUGGCAGCACAUGAGGAUCACCCAUGUAAGCUGUA | 77.9 nM | 49.7 nM | – | – | –
6 | GAUCUGUCGGGUGAUACCAGCCUCGGCACAUCUCGUGCCGAACAUGAGGAUCACCCAUGUGGCCCUUGGCAGCACAUGACAAAUC | – | – | 362 nM | 55.1 nM | –
7 | CUGCUACAUGAGGAUCACCCAUGUGGAGAUACCAGCCUGAACGAUGGCCCUUGGCAGCUCUUAGCUGGUGAUCAUAUAUUUCAGA | 30.5 nM | 146 nM | – | – | –
8 | GCCAGACAUGAGGAUCACCCAUGUAGCGAUACCAGCUCUGUUGUGAGCCCUUGGCAGCGCACUGGCAUCGCGGGUGAUCCUGCAU | – | – | 43.4 nM | 164 nM | –
9 | CAAUACGUAACUGAUACCAGUGUACUGACAUGAGGAUCACCCAUGUUGGGUUUUGUUGUACACCCUUGGCAGCAGAAUCGUAUUG | 70.1 nM | 93.7 nM | – | – | –
10 | ACAUGAGGAUCACCCAUGUGGCGACUUGAUACCAGACCCGCACUAGUCCCUUGGCAGCAACUACGUGUGGGACACCCAUGUUAAG | 16.9 nM | 22 nM | – | – | –
11 | ACGUCUCGAAAACUCGUAGUAACAAUAGAUACCAGUAGCGAGAGUUACCCUUGGCAGCUACAUGAGGAUCACCCAUGUACGAGGA | 17.4 nM | 17.2 nM | – | – | –
12 | UUAUUUAUAUUAGAUACCAGUUUAAUGGCCGCAAAUCCUGACAUGAGGAUCACCCAUGUAAGCCCUUGGCAGCUGGUAUGGGUUU | 19.3 nM | 20.7 nM | – | – | –
13 | UGUCUAGUAAUCGAUACCAGCUACAUGAGGAUCACCCAUGUAGUUCGAACGGCCGCAUGUAGCCCUUGGCAGCGAAUAGUUACAU | 18.9 nM | 52.7 nM | – | – | –
14 | ACCCUAGCGAUCGCUCGCUAGGGUGCGGAUACCAGCGAGGUCCAUCGCCCUUGGCAGCCGAACAUGAGGAUCACCCAUGUCGGUA | – | – | 10.7 nM | 14.3 nM | –
15 | AGCGACAUGCGUGAUACCAGCUACAUGAGGAUCACCCAUGUAAGUAGGAAACUACUGUGUAGCCCUUGGCAGCAUAGUGCAUGUC | 13.5 nM | 41.5 nM | – | – | –
16 | AGAUUACAUGUUAUAAUACGGUAUACUGAUACCAGUGUUUCUAUUCACCCUUGGCAGCAGCAACAUGAGGAUCACCCAUGUAUUA | – | – | 17.1 nM | 16 nM | –
17 | UUUUAACAUGAGGAUCACCCAUGUAAUGAUACCAGAGACGAAAGUCUCCCUUGGCAGCAUAUAUCAUUACUCAUAGGAAACUAUG | – | – | 17.5 nM | 16 nM | –
18 | GAGCUGAUGUAGAAAUUUUAUUUCUGAGAUACCAGUACAGAAAUGUACCCUUGGCAGCUCAGUUUUACAUGAGGAUCACCCAUGU | 12.2 nM | 15 nM | – | – | –
19 | AUUAAAAGUUGUGAUACCAGACGAACAUGAGGAUCACCCAUGUAACUUUUAGGUGUUGUAGUCCCUUGGCAGCACUAUGUAGUUA | – | – | 43.6 nM | 38.2 nM | –
20 | CCGAACAUGAGGAUCACCCAUGUUAGGGAUACCAGCCCAGACAUGGGCCCUUGGCAGCUCUAUAGCUGACGAAAGUCAGCAUCGG | – | – | 58.5 nM | 30.5 nM | –
21 | ACGAACGAUAGUGAUACCAGACGUACAUGAGGAUCACCCAUGUUAUACACAUGGUUUAUUGUCCCUUGGCAGCACGAUAAGUUCG | 225 nM | 287 nM | – | – | –
22 | UGUAACAUGAGGAUCACCCAUGUAAGUGAUACCAGAUAAGUAGUAGUCCCUUGGCAGCAUAUUGGGAAAGUGUAUAGUCUAUAUU | – | – | 57.2 nM | 55.6 nM | –
23 | AUUUUCAUGGUCAUAUAUAUAUCUUCAGAUACCAGACUAUAUUAAGUCCCUUGGCAGCUGUUACAUGAGGAUCACCCAUGUUAUA | 127 nM | 36.2 nM | – | – | –
24 | AACUGGACCCGUGAUACCAGAGACAUGAGGAUCACCCAUGUACAUGAGGAUCACCCAUGUCUCCCUUGGCAGCACCGCAGGGAGC | 97.5 nM | 393 nM | – | – | –
25 | AGCGACAUGCAUGAUACCAGCUACAUGAGGAUCACCCAUGUACGUCAGUAAUGACUGUGUAGCCCUUGGCAGCAUAGAGCAUGUC | 18.3 nM | 48.6 nM | – | – | –
26 | GGUGGUGGGACGGAUACCAGCCACCGCGGCAACGCAACAUGAGGAUCACCCAUGUUGGGUGGCCCUUGGCAGCUGUCCUGCGGCG | – | – | 13.9 nM | 13.1 nM | –
